Test results taken from ChEMBL document CHEMBL1138841, “An orally bioavailable, functionally selective inverse agonist at the benzodiazepine site of GABAA alpha5 receptors with cognition enhancing properties” (J Med Chem, 2004).

How the values were obtained:
[1] = biological target: GABA A receptor alpha-4/beta-3/gamma-2 (Homo sapiens, UniProt P18507+P28472+P48169); assay: Binding affinity towards gamma-aminobutyric-acid GABA-A receptor alpha-4-beta-3-gamma-2; type: protein-complex assay
[2] = biological target: T1, GABA-A receptor; alpha-3/beta-3/gamma-2 (Homo sapiens, UniProt P18507+P28472+P34903); assay: Displacement of [3H]-Ro- 15-1788 from human gamma-aminobutyric-acid GABA-A receptor alpha-3-beta-3-gamma-2 expressed in L(tk-) cells; type: cell-based
T1 sequence (P18507 whole entry): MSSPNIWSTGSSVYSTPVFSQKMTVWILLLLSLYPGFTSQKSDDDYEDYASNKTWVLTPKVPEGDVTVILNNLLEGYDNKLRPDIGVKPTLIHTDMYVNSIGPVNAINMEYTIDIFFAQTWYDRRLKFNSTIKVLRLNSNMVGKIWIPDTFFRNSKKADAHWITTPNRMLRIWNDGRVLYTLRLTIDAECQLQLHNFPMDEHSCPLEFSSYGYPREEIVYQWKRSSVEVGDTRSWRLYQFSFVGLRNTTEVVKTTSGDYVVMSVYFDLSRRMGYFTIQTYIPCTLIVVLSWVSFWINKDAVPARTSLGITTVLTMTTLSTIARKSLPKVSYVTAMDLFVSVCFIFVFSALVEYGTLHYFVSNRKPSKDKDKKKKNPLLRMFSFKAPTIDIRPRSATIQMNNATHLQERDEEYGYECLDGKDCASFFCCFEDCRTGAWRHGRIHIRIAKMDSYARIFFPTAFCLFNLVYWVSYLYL
T1 sequence (P28472 whole entry): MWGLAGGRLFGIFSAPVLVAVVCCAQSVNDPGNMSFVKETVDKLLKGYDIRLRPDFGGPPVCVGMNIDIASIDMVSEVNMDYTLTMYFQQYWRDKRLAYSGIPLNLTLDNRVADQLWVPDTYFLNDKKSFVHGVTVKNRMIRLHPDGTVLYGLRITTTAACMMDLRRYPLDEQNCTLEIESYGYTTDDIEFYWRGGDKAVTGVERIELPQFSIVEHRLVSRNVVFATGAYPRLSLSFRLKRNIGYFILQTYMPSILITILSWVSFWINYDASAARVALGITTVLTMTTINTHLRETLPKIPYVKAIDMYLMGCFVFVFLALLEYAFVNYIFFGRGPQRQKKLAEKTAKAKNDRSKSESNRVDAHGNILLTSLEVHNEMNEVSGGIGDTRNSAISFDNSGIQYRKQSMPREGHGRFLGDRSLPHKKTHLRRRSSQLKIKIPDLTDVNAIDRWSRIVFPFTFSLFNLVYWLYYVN
T1 sequence (P34903 whole entry): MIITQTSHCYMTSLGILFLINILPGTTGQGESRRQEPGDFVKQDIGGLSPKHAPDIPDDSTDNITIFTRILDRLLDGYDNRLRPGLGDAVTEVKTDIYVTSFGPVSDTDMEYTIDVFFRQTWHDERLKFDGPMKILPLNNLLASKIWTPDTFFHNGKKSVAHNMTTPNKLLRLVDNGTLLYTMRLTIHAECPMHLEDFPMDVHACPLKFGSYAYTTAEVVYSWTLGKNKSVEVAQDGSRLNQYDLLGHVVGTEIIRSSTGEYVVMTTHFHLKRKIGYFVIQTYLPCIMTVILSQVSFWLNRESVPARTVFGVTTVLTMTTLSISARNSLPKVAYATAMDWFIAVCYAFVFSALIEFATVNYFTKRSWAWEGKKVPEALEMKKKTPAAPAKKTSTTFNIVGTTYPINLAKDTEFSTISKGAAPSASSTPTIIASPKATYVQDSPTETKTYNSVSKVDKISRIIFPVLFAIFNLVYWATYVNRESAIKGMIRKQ

[3] = biological target: T2, GABA-A receptor; alpha-5/beta-3/gamma-2 (Homo sapiens, UniProt P18507+P28472+P31644); assay: Displacement of [3H]-Ro- 15-1788 from human gamma-aminobutyric-acid GABA-A receptor alpha-5-beta-3-gamma-2 expressed in L(tk-) cells; type: cell-based
T2 sequence (P18507 whole entry): T1 sequence (P18507 whole entry)
T2 sequence (P28472 whole entry): T1 sequence (P28472 whole entry)
T2 sequence (P31644 whole entry): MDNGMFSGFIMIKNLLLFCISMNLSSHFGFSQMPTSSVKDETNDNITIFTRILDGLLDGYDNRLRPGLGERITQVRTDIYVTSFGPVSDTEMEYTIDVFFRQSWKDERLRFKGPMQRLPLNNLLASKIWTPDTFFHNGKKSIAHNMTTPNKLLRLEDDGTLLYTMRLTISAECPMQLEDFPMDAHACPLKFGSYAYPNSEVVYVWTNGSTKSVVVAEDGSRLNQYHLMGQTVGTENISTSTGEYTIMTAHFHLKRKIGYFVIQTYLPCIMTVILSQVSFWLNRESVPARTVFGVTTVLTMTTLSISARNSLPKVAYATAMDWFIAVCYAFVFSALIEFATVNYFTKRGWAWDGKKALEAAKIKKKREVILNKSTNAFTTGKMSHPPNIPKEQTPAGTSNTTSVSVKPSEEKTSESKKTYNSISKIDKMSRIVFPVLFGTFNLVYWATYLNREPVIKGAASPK

[4] = biological target: GABA-A receptor; alpha-5/beta-3/gamma-2 (Homo sapiens) (UniProt P18507+P28472+P31644); assay: In vitro percent efficacy against human gamma-aminobutyric-acid A receptor alpha-5-beta-3-gamma-2 expressed in L(tk-) cells; type: cell-based
How it was run: (§1)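 Whole-cell patch clamp on mouse fibroblast L(tk-) cells stably expressing human αxβ3γ2 receptors. Efficacy is the maximum % modulation of current evoked by a submaximal (EC20) GABA concentration. Mean ± SEM from at least five individually fitted concentration–response curves per subtype.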

[5] = biological target: GABA-A receptor; alpha-3/beta-3/gamma-2 (Homo sapiens) (UniProt P18507+P28472+P34903); assay: In vitro percent efficacy against human gamma-aminobutyric-acid A receptor alpha-3-beta-3-gamma-2 expressed in L(tk-) cells; type: cell-based; how it was run: as §1
[6] = biological target: GABA-A receptor; anion channel (Rattus norvegicus) (UniProt O09028+P15431+P18506+P18508+P19969+P20236+P23574+P23576+P28471+P28473+P30191+P62813+P63079+P63138+Q91ZM7+Q9ES14); assay: Concentration required to occupy 50% of gamma-aminobutyric-acid GABA-A receptor alpha subtype at 0.75 hr after dose; type: protein-complex assay
How it was run: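 Rats dosed orally in 0.5% Methocel vehicle; occupancy of the benzodiazepine binding site measured 0.75 h postdose by in vivo [3H]Ro 15-1788 binding. Dose giving 50% occupancy read from the dose–occupancy relationship.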

[7] = biological target: T3, GABA-A receptor; alpha-1/beta-3/gamma-2 (Homo sapiens, UniProt P14867+P18507+P28472); assay: Displacement of [3H]-Ro- 15-1788 from human gamma-aminobutyric-acid GABA-A receptor alpha-1-beta-3-gamma-2 expressed in L(tk-) cells; type: cell-based
T3 sequence (P14867 whole entry): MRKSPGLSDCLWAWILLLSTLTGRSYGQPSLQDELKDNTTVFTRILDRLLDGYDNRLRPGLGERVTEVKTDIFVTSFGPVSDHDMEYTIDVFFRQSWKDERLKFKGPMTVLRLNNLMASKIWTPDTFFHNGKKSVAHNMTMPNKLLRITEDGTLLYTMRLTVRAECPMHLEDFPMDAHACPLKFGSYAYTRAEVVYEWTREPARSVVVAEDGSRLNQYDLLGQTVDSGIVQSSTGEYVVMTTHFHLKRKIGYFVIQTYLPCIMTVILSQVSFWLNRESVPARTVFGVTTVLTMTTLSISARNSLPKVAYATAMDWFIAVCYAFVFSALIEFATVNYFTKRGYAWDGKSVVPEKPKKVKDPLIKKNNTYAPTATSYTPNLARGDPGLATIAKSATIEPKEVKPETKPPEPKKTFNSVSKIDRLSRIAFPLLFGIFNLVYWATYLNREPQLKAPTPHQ
T3 sequence (P18507 whole entry): T1 sequence (P18507 whole entry)
T3 sequence (P28472 whole entry): T1 sequence (P28472 whole entry)

[8] = biological target: GABA-A receptor; alpha-6/beta-3/gamma-2 (Homo sapiens, UniProt P18507+P28472+Q16445); assay: Binding affinity towards gamma-aminobutyric-acid GABA-A receptor alpha-6-beta-3-gamma-2; type: protein-complex assay
[9] = Oral bioavailability in rat; type: ADME, organism-based; conditions: in vivo
[10] = biological target: T4, GABA-A receptor; alpha-2/beta-3/gamma-2 (Homo sapiens, UniProt P18507+P28472+P47869); assay: Displacement of [3H]-Ro- 15-1788 from human gamma-aminobutyric-acid GABA-A receptor alpha-2-beta-3-gamma-2 expressed in L(tk-) cells; type: cell-based
T4 sequence (P18507 whole entry): T1 sequence (P18507 whole entry)
T4 sequence (P28472 whole entry): T1 sequence (P28472 whole entry)
T4 sequence (P47869 whole entry): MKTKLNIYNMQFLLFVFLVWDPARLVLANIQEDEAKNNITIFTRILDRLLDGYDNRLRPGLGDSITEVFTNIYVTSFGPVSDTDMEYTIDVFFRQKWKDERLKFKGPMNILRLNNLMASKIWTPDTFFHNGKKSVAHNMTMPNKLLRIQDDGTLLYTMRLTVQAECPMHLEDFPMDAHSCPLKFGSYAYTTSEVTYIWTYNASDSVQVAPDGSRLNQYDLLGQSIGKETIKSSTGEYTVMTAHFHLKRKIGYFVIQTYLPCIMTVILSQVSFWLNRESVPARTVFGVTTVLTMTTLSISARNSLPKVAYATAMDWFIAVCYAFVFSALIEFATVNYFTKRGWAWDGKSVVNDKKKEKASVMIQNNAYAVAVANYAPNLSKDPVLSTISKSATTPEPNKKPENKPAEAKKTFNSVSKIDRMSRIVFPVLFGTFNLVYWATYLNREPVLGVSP

[11] = biological target: GABA-A receptor; alpha-2/beta-3/gamma-2 (Homo sapiens) (UniProt P18507+P28472+P47869); assay: In vitro percent efficacy against human gamma-aminobutyric-acid A receptor alpha-2-beta-3-gamma-2 expressed in L(tk-) cells; type: cell-based; how it was run: as §1
[12] = Oral bioavailability in dog; type: ADME, organism-based, Canis lupus familiaris; conditions: in vivo
[13] = biological target: GABA-A receptor; alpha-1/beta-3/gamma-2 (Homo sapiens) (UniProt P14867+P18507+P28472); assay: In vitro percent efficacy against human gamma-aminobutyric-acid A receptor alpha-1-beta-3-gamma-2 expressed in L(tk-) cells; type: cell-based; how it was run: as §1

GABA-A receptor; alpha-6/beta-3/gamma-2, sequence (Q16445 whole entry, one chain of several): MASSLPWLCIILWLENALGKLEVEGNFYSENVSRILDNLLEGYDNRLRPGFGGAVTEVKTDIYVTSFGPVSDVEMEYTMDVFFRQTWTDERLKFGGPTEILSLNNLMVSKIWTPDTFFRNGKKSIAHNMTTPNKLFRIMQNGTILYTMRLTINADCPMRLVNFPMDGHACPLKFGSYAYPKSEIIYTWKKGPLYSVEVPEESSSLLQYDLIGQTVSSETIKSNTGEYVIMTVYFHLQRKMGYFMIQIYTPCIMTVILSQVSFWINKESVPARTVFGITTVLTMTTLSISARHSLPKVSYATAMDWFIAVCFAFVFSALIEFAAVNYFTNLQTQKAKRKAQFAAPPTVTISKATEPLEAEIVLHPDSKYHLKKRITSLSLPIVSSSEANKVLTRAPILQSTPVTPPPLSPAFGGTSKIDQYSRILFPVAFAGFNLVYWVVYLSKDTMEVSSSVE
GABA A receptor alpha-4/beta-3/gamma-2, sequence (P48169 whole entry, one chain of several): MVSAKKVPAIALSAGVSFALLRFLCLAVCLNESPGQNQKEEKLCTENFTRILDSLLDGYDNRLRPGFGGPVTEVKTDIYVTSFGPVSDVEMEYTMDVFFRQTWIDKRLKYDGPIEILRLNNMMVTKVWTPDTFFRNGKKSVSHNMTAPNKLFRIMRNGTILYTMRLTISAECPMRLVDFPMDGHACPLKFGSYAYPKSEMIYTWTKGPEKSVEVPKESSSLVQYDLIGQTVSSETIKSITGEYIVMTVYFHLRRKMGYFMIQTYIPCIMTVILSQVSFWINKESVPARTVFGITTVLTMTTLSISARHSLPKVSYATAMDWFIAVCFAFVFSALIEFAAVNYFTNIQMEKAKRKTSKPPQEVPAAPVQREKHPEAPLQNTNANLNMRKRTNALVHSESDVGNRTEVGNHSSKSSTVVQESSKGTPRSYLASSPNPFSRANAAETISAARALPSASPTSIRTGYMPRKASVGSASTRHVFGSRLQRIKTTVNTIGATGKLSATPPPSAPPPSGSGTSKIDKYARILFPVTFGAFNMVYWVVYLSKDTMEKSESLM

Cc1cc(-c2nncc3c(C(C)(C)C)c(OCc4ncnn4C)nn23)no1
Ki [1]: 395 nM | Ki [2]: 0.77 nM | Ki [3]: 1.4 nM | Efficacy [4]: -55% | Efficacy [5]: -9% | Occupancy [6]: 0.35 mg/kg | Ki [7]: 0.83 nM | Ki [8]: > 4000 nM | bioavailability [9]: 52% | Ki [10]: 0.85 nM | Efficacy [11]: 6% | bioavailability [12]: 8% | Efficacy [13]: -16%

CCc1c(C(=O)OC)ncc2[nH]c3cc(OC)c(OC)cc3c12
Efficacy [4]: -57% | Efficacy [5]: -62% | Efficacy [11]: -53% | Efficacy [13]: -71%

CNC1=Nc2ccc(Cl)cc2C(c2ccccc2)=[N+]([O-])C1
Efficacy [5]: 113% | Efficacy [11]: 111% | Efficacy [13]: 100%

Cc1cc(-c2nnc3c4ccccc4c(OCc4cn(C)nn4)nn23)no1
Efficacy [4]: -40% | Efficacy [5]: -7% | Efficacy [11]: 16% | Efficacy [13]: -15%
